Source: ChEMBL document CHEMBL1134229 (Bioorg Med Chem Lett, 2001)

Tests used:
[1] = biological target: Somatostatin receptor type 1 (Homo sapiens, UniProt P30872); assay: Inhibitory constant on human Somatostatin receptor type 1
In short: (§1)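 Competition binding against [¹²⁵I-Tyr¹¹]SRIF-14 on membranes from CHO-K1 cells stably expressing each human SRIF receptor subtype. Method adapted from Shimon et al. Ki is reported.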

[2] = biological target: T1, Somatostatin receptor type 3 (Homo sapiens, UniProt P32745); assay: Inhibitory constant on human Somatostatin receptor type 3; in short: as §1
T1 sequence (P32745 whole entry): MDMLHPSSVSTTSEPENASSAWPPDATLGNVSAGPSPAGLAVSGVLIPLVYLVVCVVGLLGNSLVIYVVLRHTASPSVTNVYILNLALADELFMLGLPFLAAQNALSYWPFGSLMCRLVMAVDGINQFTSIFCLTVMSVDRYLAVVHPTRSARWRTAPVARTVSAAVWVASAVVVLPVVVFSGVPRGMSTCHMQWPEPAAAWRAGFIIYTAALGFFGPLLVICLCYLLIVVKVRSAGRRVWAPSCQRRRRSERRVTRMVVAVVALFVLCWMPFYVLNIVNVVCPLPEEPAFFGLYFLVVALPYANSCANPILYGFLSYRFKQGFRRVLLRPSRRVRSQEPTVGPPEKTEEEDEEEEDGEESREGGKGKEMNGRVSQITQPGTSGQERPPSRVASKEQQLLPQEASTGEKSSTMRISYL

[3] = biological target: T2, Somatostatin receptor type 5 (Homo sapiens, UniProt P35346); assay: Inhibitory constant on human Somatostatin receptor type 5; in short: as §1
T2 sequence (P35346 whole entry): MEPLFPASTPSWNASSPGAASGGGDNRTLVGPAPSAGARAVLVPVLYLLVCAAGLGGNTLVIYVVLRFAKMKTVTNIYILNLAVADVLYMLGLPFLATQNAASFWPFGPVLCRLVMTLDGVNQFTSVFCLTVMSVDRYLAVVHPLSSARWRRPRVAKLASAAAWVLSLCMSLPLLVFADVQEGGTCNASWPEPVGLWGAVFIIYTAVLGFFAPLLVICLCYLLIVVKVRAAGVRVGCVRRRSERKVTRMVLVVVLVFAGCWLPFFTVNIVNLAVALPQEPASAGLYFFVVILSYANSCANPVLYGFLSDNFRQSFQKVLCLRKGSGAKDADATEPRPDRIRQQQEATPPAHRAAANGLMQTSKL

[4] = biological target: T3, Somatostatin receptor type 2 (Homo sapiens, UniProt P30874); assay: (§2) Inhibitory constant on human Somatostatin receptor type 2; in short: as §1
T3 sequence (P30874 whole entry): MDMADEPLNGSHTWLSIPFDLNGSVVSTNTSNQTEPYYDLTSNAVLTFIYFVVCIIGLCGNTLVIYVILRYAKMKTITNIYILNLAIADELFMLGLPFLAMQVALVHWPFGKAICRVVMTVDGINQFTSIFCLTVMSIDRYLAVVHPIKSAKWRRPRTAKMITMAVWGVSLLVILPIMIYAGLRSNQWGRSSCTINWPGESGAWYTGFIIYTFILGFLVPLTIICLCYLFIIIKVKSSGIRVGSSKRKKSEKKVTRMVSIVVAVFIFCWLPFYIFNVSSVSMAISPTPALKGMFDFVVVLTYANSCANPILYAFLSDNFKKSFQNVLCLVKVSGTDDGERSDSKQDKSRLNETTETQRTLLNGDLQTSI

[5] = biological target: T4, Somatostatin receptor type 4 (Homo sapiens, UniProt P31391); assay: Inhibitory constant on human Somatostatin receptor type 4; in short: as §1
T4 sequence (P31391 whole entry): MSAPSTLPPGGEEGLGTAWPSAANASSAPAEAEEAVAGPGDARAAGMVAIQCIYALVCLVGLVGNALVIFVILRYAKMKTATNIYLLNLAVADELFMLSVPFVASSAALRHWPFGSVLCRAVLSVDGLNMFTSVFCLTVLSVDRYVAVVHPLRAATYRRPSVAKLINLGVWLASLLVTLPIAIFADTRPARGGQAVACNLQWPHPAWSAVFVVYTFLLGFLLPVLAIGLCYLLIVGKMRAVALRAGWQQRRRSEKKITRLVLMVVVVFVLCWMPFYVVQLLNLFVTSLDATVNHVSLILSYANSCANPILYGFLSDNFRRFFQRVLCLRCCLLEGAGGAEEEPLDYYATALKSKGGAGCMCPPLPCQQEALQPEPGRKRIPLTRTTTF

[6] = biological target: T2, Somatostatin receptor type 5; assay: Inhibitory constant on human somatostatin receptor 5; in short: as §1
[7] = biological target: T4, Somatostatin receptor type 4; assay: Inhibitory constant on human somatostatin receptor 4; in short: as §1
[8] = biological target: T3, Somatostatin receptor type 2; assay: as §2; type: single protein; in short: as §1
[9] = biological target: T1, Somatostatin receptor type 3; assay: Inhibitory constant on human somatostatin receptor type 3; in short: as §1
[10] = biological target: T2, Somatostatin receptor type 5; assay: Agonist activity on human somatostatin receptor 5; type: functional
In short: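 Confluent CHO-K1 cells expressing human sst₅ were washed in RPMI 1640 with 0.2% BSA at 37 °C, then preincubated 5 min with isobutylmethylxanthine. Cells were then incubated 20 min at 37 °C with forskolin plus increasing agonist concentrations.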

Chain of Somatostatin receptor type 1 (P30872 whole entry): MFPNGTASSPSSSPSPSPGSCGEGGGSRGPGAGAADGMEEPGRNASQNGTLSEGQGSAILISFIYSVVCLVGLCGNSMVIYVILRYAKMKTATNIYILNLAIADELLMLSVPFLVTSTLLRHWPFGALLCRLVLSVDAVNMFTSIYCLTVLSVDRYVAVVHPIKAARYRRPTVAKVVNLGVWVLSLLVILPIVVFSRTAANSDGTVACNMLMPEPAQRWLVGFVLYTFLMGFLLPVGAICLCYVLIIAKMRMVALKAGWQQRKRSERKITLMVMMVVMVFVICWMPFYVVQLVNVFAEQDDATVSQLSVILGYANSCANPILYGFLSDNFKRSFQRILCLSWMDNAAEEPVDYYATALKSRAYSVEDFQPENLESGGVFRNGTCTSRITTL

Structure (SMILES) | Ki [1] | Ki [2] | Ki [3] | Ki [4] | Ki [5] | Ki [6] | Ki [7] | Ki [8] | Ki [9] | EC50 [10]
c1ccc(Cc2nc(-c3ccccc3)cn3cc(-c4ccccc4)nc23)cc1 | > 5 µM | > 5 µM | > 5 µM | > 5 µM | > 5 µM | – | – | – | – | –
NCCCc1nc(-c2c[nH]c3ccccc23)cn2cc(-c3ccccc3)nc12 | 3.3 µM | – | – | – | – | 0.79 µM | > 10 µM | 6 µM | 3.1 µM | –
NCCCc1nc(-c2csc3ccccc23)cn2cc(-c3ccccc3)nc12 | 2.9 µM | – | – | – | – | 0.6 µM | 7.2 µM | 2.1 µM | 1.7 µM | –
CC(C)(C(=O)NCCN)c1cn2c(n1)C(Cc1c[nH]c3ccccc13)N=C(Cc1ccccc1)C2 (stereo unspecified) | > 10 µM | > 10 µM | > 1 µM | > 10 µM | > 10 µM | – | – | – | – | –
CC(C)(C(=O)NCCc1c[nH]c2ccccc12)c1cn2cc(Cc3ccccc3)nc(CCCN)c2n1 | 4.6 µM | – | – | – | – | 1.2 µM | 7.2 µM | 8.6 µM | 1.2 µM | –
CC(C)(C(=O)NCCc1c[nH]c2ccccc12)c1cn2cc(-c3csc4ccccc34)nc(CCCN)c2n1 | 4 µM | – | – | – | – | 2.3 µM | > 10 µM | 3.2 µM | 10 µM | –
NCCCc1nc(-c2ccccc2)cn2cc(-c3ccccc3)nc12 | > 5 µM | – | – | – | – | > 5 µM | > 5 µM | > 5 µM | > 5 µM | –
NCCCc1nc(-c2cccc([N+](=O)[O-])c2)cn2cc(-c3ccccc3)nc12 | 3.4 µM | – | – | – | – | 0.43 µM | > 10 µM | 7.9 µM | 2.5 µM | –
CCCCNC(=O)C(C)(C)c1cn2cc(-c3csc4ccccc34)nc(CCCN)c2n1 | > 10 µM | – | – | – | – | 0.54 µM | > 10 µM | > 10 µM | 8.9 µM | –
CC(C)(C(=O)NC1CCCCC1)c1cn2cc(-c3csc4ccccc34)nc(CCCN)c2n1 | 9.7 µM | – | – | – | – | 0.36 µM | > 10 µM | 9.5 µM | 3.7 µM | 1.6 µM
